Assay results from ChEMBL document CHEMBL4414566, “Cytotoxicity and Anti-inflammatory Properties of Apigenin-Derived Isolaxifolin” (J Nat Prod, 2019).
Activity calls are given as the source filed them. No cut-off for these calls is given here.

Tests used:
MDA-MB-231 [1] = assay: Induction of mitochondrial membrane potential loss in human MDA-MB-231 cells cell population with mitochondrial membrane potential collapse by measuring green fluorescence at 17.3 uM incubated for 48 hrs by JC1 staining based flow cytometric analysis (reference value: 7.96%); type: functional
Summary of the method: (§1)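 MDA-MB-231 cells in DMEM/10% FBS exposed 48 h to 0, 8.6, 12.4 or 17.3 μM. Harvested cells stained with JC-1 for 15 min in the dark, then analysed by flow cytometry. Excitation 488 nm; green emission read at 525 nm, red at 590 nm. Output given as percent green-to-red fluorescence intensity ratio. Triplicate, mean ± SD.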

RAW264.7 [2] = assay: Antiinflammatory activity against LPS-activated mouse RAW264.7 cells assessed as reduction in IL6 mRNA expression at 3.1 uM preincubated with LPS for 24 hrs followed by compound addition and measured after 24 hrs by qRT-PCR analysis; type: functional, cell-based
Summary of the method: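 RAW 264.7 cells (DMEM, 10% FBS, 37 °C, 5% CO2) seeded at 1 × 10^5/well and held 4 h. LPS 1.0 μg/mL was added for 24 h, then medium was replaced with test agent (0.8, 1.6, 3.1 μM or 2.3, 4.6, 9.2 μM) for 24 h. TNF-α and IL-6 transcripts were quantified by real-time qPCR against GAPDH. Triplicates, mean ± SD.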

MDA-MB-231 [3] = assay: Induction of cell cycle arrest in human MDA-MB-231 cells assessed as accumulation of cells at S phase at 8.6 uM incubated for 48 hrs by PI/RNase staining based flow cytometric analysis (reference value: 39.2%); type: functional
Summary of the method: (§2)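 Cell-cycle analysis: MDA-MB-231 cells were preincubated 24 h, then treated with 8.6, 12.4 or 17.3 μM for 48 h. Cells were pelleted, fixed in 75% ethanol at −20 °C overnight, and stained with PI/RNase for 15 min in the dark at ambient temperature. About 10 000 cells per well were analyzed by flow cytometry for DNA content.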

MDA-MB-231 [4] = assay: Induction of apoptosis in human MDA-MB-231 cells assessed as viable cells at 8.6 uM incubated for 48 hrs by annexin V-FITC/PI based flow cytometric analysis (Rvb= 96.21%); type: functional; conditions: MDA-MB-231, 48 h, read-out: Activity
MDA-MB-231 [5] = assay: Induction of cell cycle arrest in human MDA-MB-231 cells assessed as accumulation of cells at G2/M phase at 12.4 uM incubated for 48 hrs by PI/RNase staining based flow cytometric analysis (reference value: 10.4%); type: functional; summary of the method: as §2
HepG2 = assay: Antiproliferative activity against human HepG2 cells assessed as cell viability at 24.7 uM incubated for 48 hrs by methylene blue assay relative to control; type: functional; conditions: HepG2, 48 h, read-out: Activity
Summary of the method: (§3)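 MDA-MB-231, MCF-7, HepG2 and LNCaP cells were grown in DMEM; HCT-116 and LO-2 in RPMI-1640; all with 10% FBS at 37 °C, 5% CO2. Cells seeded at 1.5 × 10^5 cells/mL and incubated overnight (~12 h), then exposed to 6.2–30.9 μM or 23.1–185.0 μM (final DMSO <0.1%) for 48 h. Read by methylene blue staining; viability = Abs treated/Abs untreated × 100%, triplicate.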

MDA-MB-231 [6] = assay: Induction of cell cycle arrest in human MDA-MB-231 cells assessed as accumulation of cells at G2/M phase at 8.6 uM incubated for 48 hrs by PI/RNase staining based flow cytometric analysis (reference value: 10.4%); type: functional; summary of the method: as §2
RAW264.7 [7] = assay: Antiinflammatory activity in mouse RAW264.7 cells assessed as reduction in LPS-induced IL6 production at 0.8 to 3.1 uM preincubated with LPS for 24 hrs followed by compound addition and measured after 24 hrs by ELISA; type: functional, cell-based
Summary of the method: (§4)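 Murine RAW 264.7 macrophages, 1 × 10^5/well, 4 h settling, then LPS (1.0 μg/mL) for 24 h. Medium was swapped for test solutions (0.8–3.1 μM or 2.3–9.2 μM), or DXM 254.8 μM as positive control, for another 24 h. Secreted NO was measured by Griess assay; TNF-α and IL-6 by ELISA. Run in triplicate, mean ± SD.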

MDA-MB-231 [8] = assay: Induction of apoptosis in human MDA-MB-231 cells assessed as early apoptotic cells at 17.3 uM incubated for 48 hrs by annexin V-FITC/PI based flow cytometric analysis (Rvb= 0.24%); type: functional
RAW264.7 [9] = assay: Antiinflammatory activity in mouse RAW264.7 cells assessed as reduction in LPS-induced TNFalpha production at 0.8 to 3.1 uM preincubated with LPS for 24 hrs followed by compound addition and measured after 24 hrs by ELISA; type: functional, cell-based; summary of the method: as §4
L02 = assay: Cytotoxicity against human LO2 cells assessed as reduction in cell viability at 6.2 to 30.9 uM incubated for 48 hrs by methylene blue assay; type: cell-based; conditions: l02, 48 h; summary of the method: as §3
MDA-MB-231 [10] = assay: Induction of mitochondrial membrane potential loss in human MDA-MB-231 cells assessed as cell population with intact mitochondrial membrane potential by measuring red fluorescence at 8.6 uM incubated for 48 hrs by JC1 staining based flow cytometric analysis (reference value: 92.04%); type: functional; summary of the method: as §1
MDA-MB-231 [11] = assay: Induction of cell cycle arrest in human MDA-MB-231 cells assessed as accumulation of cells at G0/G1 phase at 12.4 uM incubated for 48 hrs by PI/RNase staining based flow cytometric analysis (reference value: 50.4%); type: functional; summary of the method: as §2
MDA-MB-231 [12] = assay: Induction of mitochondrial membrane potential loss in human MDA-MB-231 cells assessed as cell population with intact mitochondrial membrane potential by measuring red fluorescence at 12.4 uM incubated for 48 hrs by JC1 staining based flow cytometric analysis (reference value: 92.04%); type: functional; summary of the method: as §1
MCF7 = assay: Antiproliferative activity against human MCF7 cells assessed as cell viability at 24.2 uM incubated for 48 hrs by methylene blue assay relative to control; type: functional; conditions: MCF7, 48 h, read-out: Activity; summary of the method: as §3
MDA-MB-231 [13] = assay: Induction of mitochondrial membrane potential loss in human MDA-MB-231 cells assessed as cell population with intact mitochondrial membrane potential by measuring red fluorescence at 17.3 uM incubated for 48 hrs by JC1 staining based flow cytometric analysis (reference value: 92.04%); type: functional; summary of the method: as §1
RAW264.7 [14] = assay: Inhibition of nitric oxide production in mouse RAW264.7 cells at 0.8 to 3.1 uM measured after 24 hrs by griess reagent based assay; type: functional, cell-based
MDA-MB-231 [15] = assay: Antiproliferative activity against human MDA-MB-231 cells assessed as cell viability at 17.3 uM incubated for 48 hrs by methylene blue assay relative to control; type: functional; conditions: MDA-MB-231, 48 h, read-out: Activity; summary of the method: as §3
MDA-MB-231 [16] = assay: Induction of mitochondrial membrane potential loss in human MDA-MB-231 cells cell population with mitochondrial membrane potential collapse by measuring green fluorescence at 12.4 uM incubated for 48 hrs by JC1 staining based flow cytometric analysis (reference value: 7.96%); type: functional; summary of the method: as §1
MDA-MB-231 [17] = assay: Induction of cell cycle arrest in human MDA-MB-231 cells assessed as accumulation of cells at G0/G1 phase at 8.6 uM incubated for 48 hrs by PI/RNase staining based flow cytometric analysis (reference value: 50.4%); type: functional; summary of the method: as §2
MDA-MB-231 [18] = assay: Induction of apoptosis in human MDA-MB-231 cells assessed as late apoptotic cells at 17.3 uM incubated for 48 hrs by annexin V-FITC/PI based flow cytometric analysis (Rvb= 2.82%); type: functional

CC(C)=CCc1c2c(c(O)c3c(=O)cc(-c4ccc(O)cc4)oc13)C=CC(C)(C)O2 [LAXIFOLIN]
Activity (MDA-MB-231 [1]): 26.75% | Activity (RAW264.7 [2]): Active | Activity (MDA-MB-231 [3]): 29.5% | viability at 8.6 µM (MDA-MB-231 [4]): 88.3% | Activity (MDA-MB-231 [5]): 11.6% | viability at 24.7 µM (HepG2): 20% | Activity (MDA-MB-231 [6]): 11% | Activity (RAW264.7 [7]): Active | Activity (MDA-MB-231 [8]): 0.96% | Activity (RAW264.7 [9]): Active | Activity (L02): Non-Toxic | Activity (MDA-MB-231 [10]): 83.51% | Activity (MDA-MB-231 [11]): 60.2% | Activity (MDA-MB-231 [12]): 84.3% | viability at 24.2 µM (MCF7): 20% | Activity (MDA-MB-231 [13]): 73.25% | inhibition (RAW264.7 [14]): Active | viability at 17.3 µM (MDA-MB-231 [15]): 20% | Activity (MDA-MB-231 [16]): 15.7% | Activity (MDA-MB-231 [17]): 59.5% | Activity (MDA-MB-231 [18]): 24.55%
